The target of data set [1] is Glutamate NMDA receptor. Kind of data set: Affinity against 3[H]TCP binding to N-methyl-D-aspartate glutamate receptor in rat brain membranes. The format is cell membranes.
Data set [2] can be described thus: pKa value was determined. The format is physicochemical.
The nature of data set [3]: Inhibitory activity against NMDA open channel block. It is filed as functional. An outline of the steps: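 Superfused oocytes got a single inhibitor application per cell during NMDA response. Current at 300 s was normalized to the initial NMDA current. Inhibition = (mean control (NMDA alone) − test)/control × 100%.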
A short description of data set [4]: Ratio (closed/open) was determined. It is filed as functional. Put shortly:
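Oocytes injected with forebrain-derived RNA and held 48–72 h at 18–22 °C, then superfused. Open block: current 300 s after NMDA plus inhibitor, normalised to initial NMDA current, expressed as % of NMDA-alone controls, one application per cell. Closed block: 30 min inhibitor with 10 µM 7-chlorokynurenate, 1–2 min wash, then 100 µM NMDA, with 100 µM kainate as internal control. Ratio = closed/open IC50.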

The nature of data set [5]: logD value was determined. The conditions noted are these: octanol/water. It is filed as physicochemical.
A short description of data set [6]: Inhibitory activity against NMDA closed channel block. The format is functional. An outline of the steps: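 Oocytes (stage V-VI, defolliculated with 0.2% collagenase) were held 48-72 h at 18-22 °C in ND96 and superfused at ~4 mL/min. Controls were two 100 µM NMDA pulses 15 min apart. Cells then sat 30 min in 10 µM 7-chlorokynurenate plus inhibitor, were washed 1-2 min and retested with 100 µM NMDA. 100 µM kainate served as internal control. One application per cell.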

With `Oc1cccc2[n+]1C1CC(c3ccoc3)(c3ccoc3)C2c2ccccc21` (racemic), in data set [1], the Ki – broadly, a dissociation constant, usually derived from enzyme kinetics or from competition with a known ligand – stood at 3780 nM.
In data set [1], `COC(=O)C12CC(c3ccoc3)(c3ccoc3)C(c3ccccc31)c1cccc[n+]12` (racemic) showed a Ki of 39 nM.
On the same count and under the same terms, the value for `c1ccc2c(c1)C1CC(c3ccoc3)(c3ccoc3)C2c2c3ccccc3cc[n+]21` (racemic) was 19 nM; that for `COc1ccc[n+]2c1C1c3ccccc3C2CC1(c1ccoc1)c1ccoc1` (racemic) was 19 nM; that for `CCCCCCCCOc1cccc2c1C1c3cccc[n+]3C2CC1(c1ccoc1)c1ccoc1` (racemic) was 3380 nM.
The compound `N#CC12CC(c3ccoc3)(c3ccoc3)C(c3ccccc31)c1cccc[n+]12` (racemic) displayed a Ki in data set [1] of 10 nM.
`Oc1ccc[n+]2c1C1c3ccccc3C2CC1(c1ccoc1)c1ccoc1` (racemic): the pKa (usually the negative logarithm of the acid dissociation constant) in data set [2] worked out at 4.88. The IC50 (usually the concentration at which inhibition is half-maximal) was determined as 557 nM in data set [3] and 24800 nM in data set [6]. Further, the Ratio in data set [4] came to 44.6. The same compound returned a Ki in data set [1] of 294 nM. In data set [5], the logD (as a rule, the decadic logarithm of the distribution of all forms, ionised or not, between an organic phase and buffer at a given pH) turned out to be 1.66.
In data set [1], `Oc1cc(O)c2c(c1)C1CC(c3ccoc3)(c3ccoc3)C2c2cccc[n+]21` (racemic) registered a Ki of 125 nM.
In data set [1], `Oc1ccc2c(c1)C1CC(c3ccoc3)(c3ccoc3)C2c2cccc[n+]21` (racemic) returned a Ki of 29 nM.
The compound `Fc1ccc2c(c1)C1c3cccc[n+]3C2CC1(c1ccoc1)c1ccoc1` (racemic) displayed a Ki in data set [1] of 3.6 nM. The compound also had a logD in data set [5] of 0.75.
In turn, `Oc1ccc2c(c1)C1c3cccc[n+]3C2CC1(c1ccoc1)c1ccoc1` (racemic) registered a pKa in data set [2] of 8.8. The results for the IC50 in data set [3] and in data set [6] were 7.3 nM and 1030 nM, respectively. The Ratio in data set [4] worked out at 142. This compound also yielded a Ki in data set [1] of 2.1 nM. The same compound had a logD in data set [5] of 0.32.
As to `Oc1cccc2c1C1c3cccc[n+]3C2CC1(c1ccoc1)c1ccoc1` (racemic), the pKa in data set [2] was 8.6. Further, the IC50 is 9.13 nM in data set [3] and 3860 nM in data set [6]. The Ratio in data set [4] stood at 422. Besides, the Ki in data set [1] amounted to 1.8 nM. The compound also displayed a logD in data set [5] of -0.81.
In turn, `Brc1ccc(Br)c2c1C1CC(c3ccoc3)(c3ccoc3)C2c2cccc[n+]21` (racemic) had a Ki in data set [1] of 345 nM.
In data set [1], `COc1cccc2c1C1c3cccc[n+]3C2CC1(c1ccoc1)c1ccoc1` (racemic) gave a Ki of 6 nM. Besides, the logD in data set [5] was -3.66.
Turning to `CC12CC(c3ccoc3)(c3ccoc3)C(c3ccccc31)c1cccc[n+]12` (racemic), the Ki in data set [1] was 1.2 nM.
Still for that read-out and setting: the value for `Oc1ccc2[n+](c1)C1CC(c3ccoc3)(c3ccoc3)C2c2ccccc21` (racemic) was 1530 nM.
Take `Oc1cccc2c1C1c3cccc[n+]3C2CC1(c1ccccc1)c1ccccc1` (racemic): in data set [1], affinity was put at a Ki of 12 nM. In data set [5], this compound displayed a logD of 1.75.
Regarding `COc1cc(OC)c2c(c1)C1CC(c3ccoc3)(c3ccoc3)C2c2cccc[n+]21` (racemic), the affinity in data set [1] corresponds to a Ki of 3790 nM.
Still for that read-out and setting: the result for `OCc1cccc2c1C1c3cccc[n+]3C2CC1(c1ccoc1)c1ccoc1` (racemic) reads 159 nM.
Still for that read-out and setting: the result for `COc1c(Cl)ccc2c1C1c3cccc[n+]3C2CC1(c1ccoc1)c1ccoc1` (racemic) reads 64 nM; that for `O=S(=O)([O-])c1cccc2c1C1c3cccc[n+]3C2CC1(c1ccoc1)c1ccoc1` (racemic), more than 10000 nM; that for `c1ccc2c(c1)C1CC(c3ccoc3)(c3ccoc3)C2c2cccc[n+]21` (racemic), 2 nM.
Turning to `c1ccc(C2(c3ccccc3)CC3c4ccccc4C2c2cccc[n+]23)cc1` (racemic), in data set [2], the pKa came out at 11.7. The figures for the IC50 in data set [3] and in data set [6] were 32 nM and 18100 nM, respectively. Further, the Ratio in data set [4] was 564. In data set [5], this compound returned a logD of -2.54.
In data set [1], `O=C(O)c1ccc2c(c1)C1c3cccc[n+]3C2CC1(c1ccoc1)c1ccoc1` (racemic) came in with a Ki of more than 10000 nM. Besides, in data set [5], the logD is 1.76.
Compound `Clc1cccc2[n+]1C1CC(c3ccoc3)(c3ccoc3)C2c2ccccc21` (racemic) returned a Ki in data set [1] of 633 nM.
On to `Oc1c(Cl)ccc2c1C1c3cccc[n+]3C2CC1(c1ccoc1)c1ccoc1` (racemic), for which the affinity in data set [1], expressed as Ki, was 24 nM. The compound further had a logD in data set [5] of -0.99.
In data set [2], `CCOC1(OCC)C2c3ccccc3C([n+]3ccccc32)C1(C)C` (racemic) displayed a pKa of 12.2. In addition, the concentration for half-maximal inhibition (IC50) came to 27 nM in data set [3] and 14200 nM in data set [6]. The Ratio in data set [4] was 527.
In the case of `C[C@]12N[C@H](Cc3ccccc31)c1ccccc12` [DIZOCILPINE], in data set [2], the pKa was found to be 5.81. In addition, the results for the IC50 in data set [3] and in data set [6] were 23 nM and 40 nM, respectively. For the same compound, the Ratio in data set [4] is 1.6.
In data set [2], `c1ccc(C2(N3CCCCC3)CCCCC2)cc1` [PHENCYCLIDINE] came in with a pKa of 9.97. Moreover, the IC50 in data set [3] came out at 270 nM; in data set [6] it was 450 nM. Moreover, the Ratio in data set [4] was 1.7.

Source of the values: ChEMBL document CHEMBL1128589, “Novel benzo[b]quinolizinium cations as uncompetitive N-methyl-D-aspartic acid (NMDA) antagonists: the relationship between log D and agonist independent (closed) NMDA channel block” (J Med Chem, 1995).
